Screens (PubChem)
Dynein transport – inhibitors of GR-EGFP nuclear translocation, primary screen, dynein cargo transport inhibitor project, imaging, high-content, 3617.4 mouse cells. test concentration mostly 20 µM; stimulated with dexamethasone, 1 µM; stronger effect = lower value. z-score, hits read low. 220,000 tested, 0.47% active. AID 1381, 2008;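 active means plate z-score of nuclear minus cytoplasmic receptor signal below a set negative limit, without overly bright fluorescence or cell loss, cut at about -3.5 in these data, passing the limit was not always enough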;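 further: z-score of nuclear minus cytoplasmic ring GR-EGFP intensity difference per well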
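Schedule: 48 h induction, then 1 h compound, then 30 min agonist, 37 °C. Buffer or medium: tetracycline-free induction medium containing charcoal-stripped FBS. Reagent: 1.0 µM final dexamethasone stimulus. Evaluation: nuclear versus cytoplasmic GR-EGFP signal, averaged per well. Signal: high-content fluorescence imaging after fixation.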
CHOP inhibitor – inhibitors of CHOP promoter induction, primary screen, cell-based, unfolded protein response, luciferase reporter. AID 2732, 2010. 220,000 tested, 3.8% active. inhibition, % at 10 µM. CHO-K1 CHOP-promoter luciferase, tunicamycin-induced, 15-18 h;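 active means compounds that reduced the stress-induced luciferase reporter signal by more than about 70% of percent inhibition, limit read from the data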
bCat nuc transl – modulators of beta-catenin nuclear translocation, primary screen, imaging, HeLa cells, immunofluorescence, high-content; nuclear translocation activity, % at 5 µM; 190,000 tested, 0.3% active; AID 1665, 2009;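 active means nuclear translocation activity above 50% at 5 µM, with a well cell count of 50 or more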;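 further: per-cell ratio of nuclear to cytoplasmic median beta-catenin stain intensity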
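Technique: fluorescence imaging of beta-catenin antibody stain plus DAPI / Material: human HeLa cell line / Incubation: compound treatment 24 h, 37°C, 5% CO2 / Read-out basis: % activation of per-cell nuclear versus cytoplasmic median beta-catenin signal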
Lmaj promast – Leishmania major promastigote growth inhibition, primary screen; inhibition, % at 10 µM; 200,000 tested, 9% active; AID 1063, 2008; Leishmania major promastigotes, resazurin fluorescence viability; in the data active means inhibition above about 50%;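 further: promastigotes grown with compound for 44 hours at 28 °C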
Autophagy mod – autophagy modulators in MEF cells, primary screen, imaging, high-content, MEF GFP-LC3; AID 463193, 2010; calls only at 10 µM (by protocol); 190,000 tested, 0.98% active; MEF GFP-LC3 puncta imaging; test concentration mostly 10 µM;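 active means percentage of spot-positive cells more than 3 SD above its plate mean, without a fluorescence outlier flag or 80% toxicity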
MT stabilizer – microtubule stabilizers in HeLa cells, primary screen, imaging, high-content imaging. HeLa tubulin immunostaining HCS, 24 h; share of cells brighter than vehicle mean+2SD. % tubulin-high responders, % at 10 µM. 200,000 tested, 0.83% active. AID 2205, 2009;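 active means plate Z-score above 3 for both tubulin-high and condensed-nucleus cell shares, with cell loss under 80%, at 10 µM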;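 further: anti alpha tubulin signal scored within the nucleus-defined area of each cell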
Each line names hits and unclear results; the compound was inactive in the other large screens. An excerpt weighted towards active compounds, which were near 12% of everything screened.

COc1ccc(CC2(CO)CCN(Cc3ccc4c(c3)CCO4)CC2)cc1	Lmaj promast 79
N/C(Cc1ccc([N+](=O)[O-])cc1)=N\OC(=O)c1ccccc1Br	Lmaj promast 94
CCOC(=O)Cn1c2ccccc2c2nc3ccccc3nc21	CHOP inhibitor 92.8
Cc1ccc(-n2nc(C)c(=O)c(-c3ccccc3)c2NC(=O)C(C)C)cc1	none (no result: Lmaj promast, Autophagy mod, MT stabilizer)
Cc1cc(NC(=O)Nc2cccc(C(F)(F)F)c2)no1	CHOP inhibitor 93
Cc1cc(=O)[nH]c(=O)n1Cc1ccccc1	none
CC1CCN(CCOc2cc(Cl)ccc2Cl)CC1	Lmaj promast 85 (no result: bCat nuc transl)
Cc1ccc(NC(=O)COC(=O)c2cc(Cl)ccc2Cl)c(Br)c1	none
O=S(=O)(c1ccccc1)c1nc(Nc2ccccc2N2CCOCC2)sc1Cl	Lmaj promast 55.9
O=C(Nc1ccc(Cl)cc1)Nc1cc([N+](=O)[O-])ccc1F	CHOP inhibitor 71
O=C(CSc1nnc(Cn2c(=O)sc3ccccc32)n1-c1ccccc1)Nc1nccs1	none
COc1ccccc1Oc1ccc2c(c1)C(=O)N(c1cccc(O)c1)C2=O	CHOP inhibitor 90.2
CC1CCCCN1C(=O)Cn1c(=O)n(-c2ccc(F)cc2)c(=O)c2sccc21 (centres undefined)	none
O=[N+]([O-])c1cc(CN2CCOCC2)c2cccnc2c1O	none
Oc1ccc(/C=N/NC(=S)Nc2cccnc2)c(O)c1	Lmaj promast 84
COc1ccc(C2CC(=O)c3cnn(-c4nc(C)cc(C)n4)c3C2)cc1 (centres undefined)	Lmaj promast 78.2, MT stabilizer 40.1
Clc1ccc(Cc2nc(-c3cccnc3)no2)cc1	none (no result: bCat nuc transl)
O=C(CCCOc1ccc(Cl)cc1Cl)n1nnc2ccccc21	none
COc1cccc(CNc2ccc(N3CCCCC3)cc2)c1OC	Lmaj promast 99.8 (no result: bCat nuc transl)
Cc1cccc(NC(=O)CSc2nnc(CSc3nc(C)cc(C)n3)o2)c1	none
Cc1ccc(S(=O)(=O)N2CCOCC2)cc1NC(=O)COC(=O)c1cccnc1Cl	none
O=C(NNC(=O)c1cccs1)c1ccc(Br)o1	none (no result: bCat nuc transl)
COc1ccc(Cl)cc1NC(=O)c1cccc(NC(=O)CCC(=O)O)c1	none (no result: bCat nuc transl)
Clc1ccc2nc(C3CCN(Cc4ccccc4)CC3)[nH]c2c1	Lmaj promast 88
CC(Nc1cc(N2CCOCC2)ccc1[N+](=O)[O-])c1ccccc1 (centres undefined)	CHOP inhibitor 73
CCOC(=O)/C(=C/C=C1\Sc2cc(OCC)c(OCC)cc2N1CC)C(C)=O	Lmaj promast 67.7, Autophagy mod active (no result: bCat nuc transl)
CCOc1ccc(OCC)c(S(=O)(=O)NCc2ccccn2)c1	none (no result: bCat nuc transl)
Cc1ccc(C(=O)CSc2nnc(CNc3ccc(C)cc3C)o2)cc1	CHOP inhibitor 72 (no result: bCat nuc transl)
CC1=NN(C(=O)c2ccc(Cn3ccc([N+](=O)[O-])n3)cc2)C(O)(C(F)(F)F)C1 (centres undefined)	none
O=C(NCCN1CCOCC1)c1ccc(N2CCCC2)c([N+](=O)[O-])c1	none
CCc1ccc(NC(=O)c2ccccc2NC(=O)C2CCCO2)cc1 (centres undefined)	none (no result: bCat nuc transl)
COCCNC(=S)Nc1ccccn1	none
Cc1cccc(/C(N)=N/OC(=O)CCc2ccccc2)c1	none
O=C(O)CCSc1ncnc2sc(-c3ccccc3)cc12	CHOP inhibitor 88.9 (no result: Lmaj promast, Autophagy mod, MT stabilizer)
CCOc1ccc(CNc2ccc(N3CCCC3)cc2)cc1	Lmaj promast 100.3
COc1ccc(OC)c(Nc2nc(-c3sc(NC(=O)c4ccccc4)nc3C)cs2)c1	none
C(=C\c1nc(N2CCCCCC2)c2ccccc2n1)/c1ccccc1	Lmaj promast 86
Cc1cccc(C2CC(c3ccc(Cl)cc3)Nc3nc(N)nn32)c1 (centres undefined)	Lmaj promast 64.3 (no result: Autophagy mod)
COc1ccc(S(=O)(=O)N2CCNC(=O)C2)cc1Br	none
O=C(/C=C/c1cccc2ccccc12)c1ccncc1	Lmaj promast 100
O=C1CCC(C(=O)NCCCn2ccnc2)N1 (centres undefined)	Lmaj promast 66, Autophagy mod active
CC(=O)N(C(C)=O)c1nc(-c2ccccc2)cn1/N=C/c1cccc([N+](=O)[O-])c1	CHOP inhibitor 91.8 (no result: Lmaj promast, Autophagy mod, MT stabilizer)
COc1ccc2[nH]cc(C(=O)CN3CCN(C/C=C/c4ccccc4)CC3)c2c1	Lmaj promast 98
Cc1ccc(S(=O)(=O)Nc2cccc3ncccc23)cc1	none (no result: Lmaj promast, Autophagy mod, MT stabilizer)
Cc1ccc(N2C(=O)C3C4C=CC(CNC(=S)Nc5ccc(Cl)cc5)(O4)C3C2=O)cc1 (centres undefined)	Lmaj promast 82.9
c1ccc(-c2oc3ncnc(NCCN4CCOCC4)c3c2-c2ccccc2)cc1	Lmaj promast 98
COC(=O)CCSc1cc(NCCOC(C)=O)c([N+](=O)[O-])c2nonc12	Lmaj promast 84
Cc1ccc(Nc2nnc(SCC(=O)Nc3ncc(C(F)(F)F)cc3Cl)s2)cc1	CHOP inhibitor 74
CCc1ccc2nc(SCC(=O)N3CCCCC3)c(C#N)cc2c1	none (no result: bCat nuc transl)
Cc1ccc(NC(=O)CSc2ncccn2)cc1F	none
CCNS(=O)(=O)c1ccc(OC)c(C(=O)NC2CCCCC2)c1	none
CCCCn1nc2cc(C(=O)NCCCCc3ccccc3)ccc2c1OCC	Lmaj promast 72.6
N#CC1=C(N)NC(SCC(=O)Nc2ccccc2)=C(C#N)C12CCCCC2	Lmaj promast 77
O=C(NCc1ccc(Cl)cc1)C(=O)N/N=C/c1ccc(Br)cc1	none
COc1cccc(C2(O)CC(C(F)(F)F)=NN2C(=O)c2ccccn2)c1 (centres undefined)	none
Cc1ccccc1OCC(=O)NNC=O	none
CCc1ccc2[nH]c(=O)c(CN(Cc3ccccc3)C(=O)Nc3ccccc3OC)cc2c1	CHOP inhibitor 73, Lmaj promast 64
COc1cccc2sc(N3CCN(c4nc5ccccc5s4)CC3)nc12	CHOP inhibitor 80
COc1cc(CNCCCN2CCOCC2)ccc1OCC(=O)Nc1cccc(C(F)(F)F)c1	Lmaj promast 100
N#CC1=C(N)C(C#N)(C#N)[C@H](c2c(F)cccc2F)[C@H]2CC3(CC=C12)OCCO3	MT stabilizer 26
Cn1ccnc1C(O)c1ccccc1 (centres undefined)	none
CN(C)c1ccc(/C=C/C=N/Nc2nc(N3CCOCC3)nc(N3CCOCC3)n2)cc1	none
CC1CCN(S(=O)(=O)c2cc(Cl)ccc2Br)CC1	none
